pIC50: −log10 of the molar value. Activity calls are given as the source filed them. The calls are words filed in the database; no cut-off is given here.
Assays:
Tubulin (Homo sapiens) = Tubulin (Homo sapiens) (UniProt P68371+Q9H4B7+P0DPH7+P68366+Q13509+Q71U36+P04350+Q3ZCM7+P07437+P68363+Q9BQE3+Q6PEY2+Q13885+Q9BVA1+Q9BUF5); assay: Inhibition of human tubulin polymerization assessed as induction of tubulin polymerization destabilization at 30 uM by turbidimetric assay
HMEC-1 [1] = assay: Antiproliferative activity against human HMEC1 cells measured after 4 days by Coulter counter method; type: functional, cell-based; conditions: HMEC-1, 96 h
HeLa [2] = assay: Antiproliferative activity against human HeLa cells measured after 3 days by Coulter counter method; type: functional, cell-based; conditions: 72 h
CCRF-CEM = assay: Antiproliferative activity against human CEM cells measured after 96 hrs by Coulter counter method; type: functional, cell-based
In short: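 CEM suspension cells seeded at 60,000 cells/well with a range of compound concentrations, grown 96 h, then counted. Medium is DMEM with 10% FBS, 0.01 M Hepes and 1 mM sodium pyruvate, 37 °C, 5% CO2.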

Tubulin (Bos taurus) = Tubulin (Bos taurus) (UniProt Q6B856+Q862L2+Q862F3); assay: Binding affinity to calf brain tubulin assessed as binding constant incubated for 30 mins in presence of R-PT by fluorescence based method
In short: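 Competition assay with calf brain tubulin. A premixed 0.2 µM R-PT plus 0.2 µM tubulin sample was exposed to ligand at 0–70 µM in 10 mM sodium phosphate, 0.1 mM GTP, pH 7.0, incubated 30 min at 25 °C. Fluorescence read at 456 nm (excitation 374 nm). Kb fitted by competition analysis, mean of three experiments ± StdError.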

L1210 = assay: Antiproliferative activity against mouse L1210 cells measured after 96 hrs by Coulter counter method; type: functional, cell-based; conditions: L1210, 96 h
In short: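 L1210 suspension cells seeded at 60,000 cells/well with a range of compound concentrations, grown 96 h, counted in a Coulter counter. IC50 is the concentration reducing proliferation by 50%, mean ± SD of three independent experiments.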

HeLa [3] = assay: Cell cycle arrest in human HeLa cells assessed as accumulation at G2/M phase at 2 uM measured after 24 hrs by DAPI staining based HCS analysis; type: functional
HeLa [4] = assay: Cell cycle arrest in human HeLa cells assessed as accumulation at G2/M phase at 0.016 uM measured after 24 hrs by DAPI staining based HCS analysis; type: functional
HeLa [5] = assay: Cell cycle arrest in human HeLa cells assessed as accumulation at G2/M phase at 0.4 uM measured after 24 hrs by DAPI staining based HCS analysis; type: functional
HeLa [6] = assay: Cell cycle arrest in human HeLa cells assessed as accumulation at G2/M phase at 0.08 uM measured after 24 hrs by DAPI staining based HCS analysis; type: functional
HMEC-1 [7] = assay: Vascular disrupting activity in human HMEC1 cells at 0.4 uM after 90 mins; type: functional, cell-based
In short: (§1)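 HMEC-1 seeded at 60,000 cells/well on matrigel (10 mg/mL, gelled 30 min at 37 °C) in DMEM with 10% FCS. After 3 h at 37 °C, once tube-like networks formed, compound was added at 2, 0.4 or 0.08 µM. After 90 min, images taken at 100× and meshes, branching points and tube length quantified.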

HMEC-1 [8] = assay: Vascular disrupting activity in human HMEC1 cells at 0.08 to 2 uM after 90 mins; type: functional, cell-based
In short: as §1

HMEC-1 [9] = assay: Cell cycle arrest in human HMEC1 cells assessed as accumulation at G2/M phase at 0.08 uM measured after 24 hrs by propidium iodide based FACSCalibur flow cytometry; type: functional
In short: (§2)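 HMEC-1 seeded at 125,000 cells/well in DMEM with 10% FBS and exposed to compound after 24 h. After another 24 h, DNA was stained with propidium iodide and analysed by flow cytometry within 3 h. Debris and clumps were gated out, and sub-G1, G1, S and G2/M fractions estimated with region markers.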

HMEC-1 [10] = assay: Cell cycle arrest in human HMEC1 cells assessed as accumulation at G2/M phase at 0.4 uM measured after 24 hrs by propidium iodide based FACSCalibur flow cytometry; type: functional
In short: as §2

SMILES | Activity (Tubulin (Homo sapiens)) | pIC50 (HMEC-1 [1]) | pIC50 (HeLa [2]) | pIC50 (CCRF-CEM) | Kb (Tubulin (Bos taurus)) [×10⁶ /M] | pIC50 (L1210) | Activity (HeLa [3]) | Activity (HeLa [4]) | Activity (HeLa [5]) | Activity (HeLa [6]) | Activity (HMEC-1 [7]) | Activity (HMEC-1 [8]) | Activity (HMEC-1 [9]) | Activity (HMEC-1 [10])
COc1ccc(Oc2ccccc2NC(C)=C2C(=O)CC(c3ccccc3)CC2=O)cc1 (stereo unspecified) | Active | 7.08 | 6.80 | 6.92 | 5.23 | 6.85 |  |  |  |  |  |  |  | 
CC(=O)c1ccc(Oc2ccccc2NC(C)=C2C(=O)CC(c3ccccc3)CC2=O)cc1 (stereo unspecified) |  | 6.74 | 6.89 | 6.66 |  | 6.72 |  |  |  |  |  |  |  | 
COc1cc2c(c(OC)c1OC)-c1ccc(OC)c(=O)cc1[C@@H](NC(C)=O)CC2 |  |  |  |  |  |  | Active | Active | Active | Active |  |  |  | 
COc1ccc(Oc2ccccc2NC(C)=C2C(=O)CC(c3ccccc3)CC2=O)cc1OC (stereo unspecified) | Active | 6.85 | 7.27 | 6.80 | 2.24 | 7.19 |  |  |  |  |  |  |  | 
CC(Nc1ccccc1Oc1ccccc1)=C1C(=O)CC(c2ccccc2)CC1=O (stereo unspecified) | Active | 6.80 | 7.10 | 6.77 | 6.46 | 7.07 |  |  |  |  |  |  |  | 
CC(Nc1ccccc1Oc1cccc(N)c1)=C1C(=O)CC(c2ccccc2)CC1=O (stereo unspecified) | Active | 7.39 | 7.09 | 7.38 | 5.56 | 7.28 |  |  |  |  |  |  |  | 
CC(Nc1ccccc1Oc1ccc(C(C)O)cc1)=C1C(=O)CC(c2ccccc2)CC1=O (stereo unspecified) | Active | 6.85 | 7.12 | 6.92 | 3.13 | 7.24 |  |  |  |  |  |  |  | 
CCOc1ccccc1NC(C)=C1C(=O)CC(c2ccccc2)CC1=O (stereo unspecified) | Active | 7.00 | 6.74 | 6.72 | 13 | 6.72 |  |  |  |  |  |  |  | 
COc1cccc(Oc2ccccc2NC(C)=C2C(=O)CC(c3ccccc3)CC2=O)c1 (stereo unspecified) | Active | 7.23 | 7.03 | 7.39 | 15.7 | 7.24 |  |  |  |  |  |  |  | 
CC(Nc1ccccc1Oc1ccc(N)cc1)=C1C(=O)CC(c2ccccc2)CC1=O (stereo unspecified) | Active | 7.33 | 7.41 | 7.43 | 11.8 | 7.40 | Active | Active | Active | Active | Active | Dose-dependent effect | Active | 
CC(Nc1ccccc1Oc1cccc(F)c1)=C1C(=O)CC(c2ccccc2)CC1=O (stereo unspecified) |  | 6.44 | 6.26 | 6.77 |  | 6.48 |  |  |  |  |  |  |  | 
COc1ccc(/C=C\c2cc(OC)c(OC)c(OC)c2)cc1OP(=O)(O)O [FOSBRETABULIN DISODIUM] |  |  |  |  |  | 7.89 |  |  |  |  |  |  |  | 
COc1cc(Oc2ccccc2NC(C)=C2C(=O)CC(c3ccccc3)CC2=O)ccc1N (stereo unspecified) | Active | 7.54 | 7.48 | 7.92 | 18.1 | 7.59 | Active | Active | Active | Active | Active | Dose-dependent effect |  | Active
COc1cc([C@@H]2c3cc4c(cc3[C@H](O)[C@H]3COC(=O)[C@H]23)OCO4)cc(OC)c1OC | Active |  |  |  |  |  |  |  |  |  |  |  |  | 
CC(Nc1ccccc1Oc1ccc(Cl)cc1)=C1C(=O)CC(c2ccccc2)CC1=O (stereo unspecified) |  | 6.59 | 6.30 | 6.72 |  | 6.60 |  |  |  |  |  |  |  | 

Source: ChEMBL document CHEMBL4346682 (Eur J Med Chem, 2019)
